Experimental data of several laboratories.
Protocols differ between the studies behind these lines.
Organism: Staphylococcus aureus
Observed: microbial killing

The MBC of `O=C(O)CN1C(=O)/C(=C/c2ccc(-c3ccc(N(c4ccccc4)c4ccccc4)cc3)cc2)NC1=S` is reported as 3.9 µg/mL (broth dilution; ATCC6538).
The MBC of `CCCCCCCCCCCCCCCC#CC(=O)O` is reported as 15.6 µg/mL.
`COc1c(C)c(OC(=O)c2ccccc2)c(C)c(O)c1C(=O)/C=C/c1ccccc1` gave an MBC of over 5000 µg/mL (broth dilution; ATCC25923).
With `N#CC(=Cc1ccccc1O)C1=NC(=O)C(=Cc2cn(-c3ccccc3)nc2-c2ccccc2)S1` the MBC was 0.5 µg/mL (broth dilution).
With `O=C(O)CN1C(=O)/C(=C/c2c3ccccc3c(-c3ccc(N(c4ccccc4)c4ccccc4)cc3)c3ccccc23)SC1=S` the MBC was over 1000 µg/mL (broth dilution; ATCC43300).
`CN[C@H](CC(C)C)C(=O)N[C@H]1C(=O)N[C@@H](CC(N)=O)C(=O)N[C@H]2C(=O)N[C@H]3C(=O)N[C@H](C(=O)N[C@H](C(=O)O)c4cc(O)cc(O)c4-c4cc3ccc4O)[C@H](O)c3ccc(c(Cl)c3)Oc3cc2cc(c3O[C@@H]2O[C@H](CO)[C@@H](O)[C@H](O)[C@H]2O[C@H]2C[C@](C)(N)[C@H](O)[C@H](C)O2)Oc2ccc(cc2Cl)[C@H]1O` has an MBC of 1 µM (broth dilution; ATCC6538).
`COc1c(C)c(OC)c(C(=O)/C=C/c2ccccc2)c(OC)c1C` gave an MBC of over 5000 µg/mL (broth dilution; ATCC25923).
`O=c1[nH]cc(F)c(=O)[nH]1` has an MBC of 1 µg/mL (broth dilution; 48 h).
`CCCCCCCC(=O)Oc1c(C)c(O)c(C(=O)/C=C/c2ccccc2)c(OC)c1C` gave an MBC of over 5000 µg/mL (broth dilution; ATCC25923).
The MBC of `CC(=O)NC[C@H]1CN(c2ccc(N3CCOCC3)c(F)c2)C(=O)O1` is reported as 64 µM (broth dilution; MRSA NRS119; drug-resistant strain).
For `N#CC(=Cc1cn(-c2ccccc2)nc1-c1ccccc1)C1=NC(=O)CS1`, the MBC was 0.25 µg/mL (broth dilution).
`O=C1NC(=S)N/C1=C\c1c2ccccc2c(-c2ccc(N(c3ccccc3)c3ccccc3)cc2)c2ccccc12` has an MBC of over 1000 µg/mL (broth dilution; ATCC43300).
`COc1c(C)c(OC)c2c(c1C)OC(c1ccccc1)CC2=O` (stereo not shown) gave an MBC of over 5000 µg/mL (broth dilution; ATCC25923).
`COc1cc(NC(C)CCCNC(=O)c2ccncc2C(=O)NCCCC(C)Nc2cc(OC)cc3ccc(C(C)(C)C)nc23)c2nc(C(C)(C)C)ccc2c1.Cl` (stereo not shown) has an MBC of 10 to 20 µg/mL (ATCC43300 MRSA; drug-resistant strain).
The MBC of `COc1c(C)c(OC(C)=O)c(C)c(OC(C)=O)c1C(=O)/C=C/c1ccccc1` is reported as over 5000 µg/mL (broth dilution; ATCC25923).
`O=[N+]([O-])c1ccc(-c2nc3cccc(O)c3[nH]2)o1` has an MBC of 2 µg/mL (ATCC33591).
For `COc1cc(NC(C)CCCNC(=S)NCCCC(C)Nc2cc(OC)cc3cccnc23)c2ncccc2c1.Cl.Cl` (stereo not shown), the MBC was 10 to 20 µg/mL (ATCC43300 MRSA; drug-resistant strain).
The MBC of `COc1c(C)c(OC(=O)c2ccc(C)cc2)c(C)c(O)c1C(=O)/C=C/c1ccccc1` is reported as over 5000 µg/mL (broth dilution; ATCC25923).
The MBC of `O=C1NC(=S)S/C1=C\c1ccc(-c2ccc(N(c3ccccc3)c3ccccc3)cc2)c2ccccc12` is reported as over 1000 µg/mL (broth dilution; ATCC43300).
With `CCCCCCCCCC(=O)Oc1c(C)c(O)c(C(=O)/C=C/c2ccccc2)c(OC)c1C` the MBC was over 5000 µg/mL (broth dilution; ATCC25923).
`O=C1NC(=S)S/C1=C\c1ccc(-c2ccc(N(c3ccccc3)c3ccccc3)cc2)cc1` has an MBC of over 1000 µg/mL (broth dilution; ATCC43300).
With `Cc1cc(/C=C2\Sc3ccccc3N2CCCN2CCC(C)CC2)c2ccccc2[n+]1C.[I-]` the MBC was 8 µg/mL (ATCC29213).
